The source of these data is PubChem BioAssay.

Assay [1] in a line: reducers of endogenous Her2 protein level, primary screen, SKBR3 breast tumor cells, AlphaScreen, ATP viability (AID 461;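 active = Her2 level under about 52% in both replicate screens, with viability over 70% of control, limit read from the data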;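 for Her2 level: lower value means less Her2 protein in the cells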;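 for viability: percent of carrier control wells set as 100% viability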). The note with it: 18-24 h, measured here: SKBR3 viability, ATP luminescence, at 10 µM. (In general: Alpha assays give light when donor and acceptor beads are brought close together.)
Assay [2] addresses Receptor tyrosine-protein kinase erbB-2 (Homo sapiens) (UniProt P04626). The description is as above. The note with it: 18-24 h, at 10 µM, stronger effect = lower value.
A short description of assay [3]: SK-BR-3 cell growth inhibitors, pilot screen, 24 h, human (AID 572;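 active = viability at or below 10% of carrier control in both of two separate runs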;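 note: compound exposure lasted between 18 and 24 h rather than exactly 24 h; 100% = carrier-treated control wells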). The note with it: SK-BR-3 viability, CellTiter-Glo luminescence, at 10 µM, stronger effect = lower value. Background: ATP-based viability assays read luminescence as a measure of living cells.
Assay [4] can be described thus: HUVEC growth inhibition – cell-based, human, primary screen (AID 575;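 active = viability at or below 30% in both replicate assays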;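 note: 100% = median of untreated cell wells with 0.1% DMSO on each plate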). The note with it: HUVEC proliferation, CellTiter-Glo luminescence, 72 h; at 10 µM; stronger effect = lower value. The method in brief: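 Assay system: primary human umbilical vein endothelial cells / Buffer or medium: endothelial basal medium with 2% FBS plus growth supplements / Compound dosing: one dose, 10 µM final, 0.1% DMSO / Timing: 72 h treatment at 37 °C / Signal: CTG luminescence / Benchmarks: 32 DMSO-only cell-control wells (high), 32 MePR drug-control wells (low) per plate / Plate: collagen-coated 384-well format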

Assay [5] in a line: growth inhibitors of H69AR lung tumor, primary screen, human, duplicate replicates (AID 580).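 Note: 100% = mean luminescence of untreated wells and 0% = no signal.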 The note with it: H69AR lung tumor cells viability, ATP luminescence, 72 h; at 10 µM; stronger effect = lower value.
Assay [6] is described as follows: reversal of MRP1-mediated doxorubicin resistance, pilot screen, H69AR cells, doxorubicin co-treatment (AID 601;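 active = viability loss from added drug above about 55%, and viability with drug at most 40%, in both replicates, limit read from the data, passing the limit was not always enough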). The note with it: CellTiter-Glo, 72 h, at 10 µM; for differential viability (reversal): stronger effect = higher value.
The nature of assay [7]: 384-well plate pilot, post-Golgi transport modulator project, inhibition of yeast transport mutant growth (AID 636; in the data active = inhibition above about 31%). The note with it: absorbance 615 nm, about 18 h, stronger effect = higher value.
The nature of assay [8]: growth suppression of yeast trafficking mutant, preliminary HTS, modulators of trafficking downstream of Golgi apparatus project, 1536-format plate, OD 615 nm (AID 637; in the data active = inhibition above about 30%). As to conditions: yeast transport mutant growth, absorbance 615 nm, 18 h; stronger effect = higher value.
The mark [9] stands for this setting: H69AR cells + 2 uM doxorubicin, measured here: viability with 2 uM doxorubicin, stronger effect = lower value.
Setting [10] is: H69AR cells, compound alone cytotoxicity.

Activity calls are given as the source filed them.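 Rule for the calls, unless noted: active = viability at or under a set limit in both replicates, limit being median viability minus 3 SD (cut at about 48% in these data, passing the limit was not always enough); inconclusive = at or under the limit in just one replicate; inactive = at or above the limit in both replicates.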

Sequence of Receptor tyrosine-protein kinase erbB-2 (Homo sapiens) (P04626 whole entry, looked up): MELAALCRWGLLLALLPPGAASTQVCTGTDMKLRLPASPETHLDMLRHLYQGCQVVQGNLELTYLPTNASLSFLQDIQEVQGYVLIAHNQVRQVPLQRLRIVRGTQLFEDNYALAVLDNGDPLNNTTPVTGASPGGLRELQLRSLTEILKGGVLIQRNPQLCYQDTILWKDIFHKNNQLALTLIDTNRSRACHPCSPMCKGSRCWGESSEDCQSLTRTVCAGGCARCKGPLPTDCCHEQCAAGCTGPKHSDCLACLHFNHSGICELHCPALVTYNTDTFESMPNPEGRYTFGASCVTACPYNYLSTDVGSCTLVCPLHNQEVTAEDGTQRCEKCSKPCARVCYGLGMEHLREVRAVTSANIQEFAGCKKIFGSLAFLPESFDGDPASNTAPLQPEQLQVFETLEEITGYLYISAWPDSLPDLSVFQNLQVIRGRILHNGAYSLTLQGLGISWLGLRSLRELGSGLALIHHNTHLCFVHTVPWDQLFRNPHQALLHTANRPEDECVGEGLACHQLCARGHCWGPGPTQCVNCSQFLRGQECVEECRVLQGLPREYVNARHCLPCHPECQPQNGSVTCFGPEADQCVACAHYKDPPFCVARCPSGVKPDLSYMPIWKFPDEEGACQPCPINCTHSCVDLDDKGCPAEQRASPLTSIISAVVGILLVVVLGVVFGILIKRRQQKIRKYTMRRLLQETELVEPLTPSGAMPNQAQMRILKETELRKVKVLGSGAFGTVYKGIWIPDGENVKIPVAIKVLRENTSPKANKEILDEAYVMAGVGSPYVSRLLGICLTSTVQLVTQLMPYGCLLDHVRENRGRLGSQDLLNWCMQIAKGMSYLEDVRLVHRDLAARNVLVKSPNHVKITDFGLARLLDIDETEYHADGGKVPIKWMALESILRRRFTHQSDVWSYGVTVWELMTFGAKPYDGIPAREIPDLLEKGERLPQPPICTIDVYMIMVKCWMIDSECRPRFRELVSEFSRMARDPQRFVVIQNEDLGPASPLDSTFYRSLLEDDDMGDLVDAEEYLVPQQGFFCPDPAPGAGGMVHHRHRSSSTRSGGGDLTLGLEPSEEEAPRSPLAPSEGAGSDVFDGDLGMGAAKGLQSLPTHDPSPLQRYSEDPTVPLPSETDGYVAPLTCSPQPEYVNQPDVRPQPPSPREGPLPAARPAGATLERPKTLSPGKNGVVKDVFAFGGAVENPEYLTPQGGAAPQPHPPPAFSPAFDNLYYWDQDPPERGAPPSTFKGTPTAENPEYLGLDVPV

In the case of `CCCNS(=O)(=O)c1ccc(OCC(=O)NCc2ccco2)cc1`, the viability (as a rule, a read-out of living cells in per cent, often relative to untreated cells) in assay [1] was 93.5%; in assay [3], 93.5% (inactive); in assay [4], 91.3% (inactive); in assay [5], 83.7% (inactive); in assay [6] (setting [9]), 87.2%; in assay [6] (setting [10]) it was 83.7%. Also, the Her2 level in assay [2] was 120% (inactive). In assay [6] (H69AR cells + 2 uM doxorubicin), the differential viability (reversal) is -3.46% (inactive). Also, the inhibition (usually the drop in the measured response relative to a control, in per cent) in assay [7] was 1.6% (inactive); in assay [8], -3.65% (inactive).
Turning to `Cc1cc(=O)oc2cc(Oc3ncccn3)ccc12`, the viability was 98% in assay [1]; 98% (inactive) in assay [3]; 101% (inactive) in assay [4]; 83% (inactive) in assay [5]; 89.4% in assay [6] (setting [9]); 83% in assay [6] (setting [10]). In assay [2], the Her2 level was 106% (inactive). The differential viability (reversal) in assay [6] (H69AR cells + 2 uM doxorubicin) is -6.5% (inactive). For the same molecule, the inhibition in assay [7] was -8.4% (inactive); in assay [8], 16.7% (inactive).
Turning to `CC(=O)c1c(C)[nH]c(C(=O)Nc2ccc3c(c2)OCCO3)c1C`, the viability in assay [1] was 102%; in assay [3] it was 102% (inactive); in assay [4] it was 86.1% (inactive); in assay [5], 92.9% (inactive); in assay [6] (setting [9]), 74.8%; in assay [6] (setting [10]) it was 92.9%. Also, the Her2 level in assay [2] is 92% (inactive). In assay [6] (H69AR cells + 2 uM doxorubicin), the differential viability (reversal) is 18.1% (inactive). Moreover, the inhibition was -0.26% (inactive) in assay [7] and 2.42% (inactive) in assay [8].
For the molecule `CC(n1cnnn1)C12CC3CC(CC(C3)C1)C2` (stereo not given), the viability in assay [1] was 88.5%; in assay [3], 88.5% (inactive); in assay [4] it was 93.4% (inactive); in assay [5], 96% (inactive); in assay [6] (setting [9]), 84.7%; in assay [6] (setting [10]), 96%. Also, the Her2 level in assay [2] is 96% (inactive). The differential viability (reversal) in assay [6] (H69AR cells + 2 uM doxorubicin) is 11.3% (inactive). Besides, the inhibition in assay [7] is -1.2% (inactive); in assay [8], 1.97% (inactive).
For the molecule `Cc1cccc(C)c1NC(=O)CC(NCc1ccco1)C(=O)O` (stereo not given), the viability in assay [1] is 116%; in assay [3], 116% (inactive); in assay [4], 118% (inactive); in assay [5], 109% (inactive); in assay [6] (setting [9]) it was 95.8%; in assay [6] (setting [10]), 109%. Moreover, the Her2 level in assay [2] is 85% (inactive). For the same molecule, the differential viability (reversal) in assay [6] (H69AR cells + 2 uM doxorubicin) is 13.5% (inactive). The inhibition in assay [7] was -7.7% (inactive); in assay [8], -2.67% (inactive).
`CCOC(=O)Cc1c(C)c2c(O)cc(O)cc2oc1=O`: the viability in assay [1] was 84.5%; in assay [3], 84.5% (inactive); in assay [4] it was 97.3% (inactive); in assay [5] it was 99% (inactive); in assay [6] (setting [9]), 86.8%; in assay [6] (setting [10]) it was 99%. Also, the Her2 level in assay [2] was 77.5% (inactive). The differential viability (reversal) in assay [6] (H69AR cells + 2 uM doxorubicin) was 12.2% (inactive). Besides, the inhibition was -6.27% (inactive) in assay [7] and 1.9% (inactive) in assay [8].
On to `O=C(CSc1ncnc2c1oc1ccccc12)Nc1ccccc1C(F)(F)F`, for which the viability in assay [1] is 118%; in assay [3], 118% (inactive); in assay [4] it was 86.8% (inactive); in assay [5], 95.8% (inactive); in assay [6] (setting [9]), 87.6%; in assay [6] (setting [10]), 95.8%. In addition, the Her2 level in assay [2] was 126% (inactive). Also, in assay [6] (H69AR cells + 2 uM doxorubicin), the differential viability (reversal) is 8.15% (inactive). Besides, the inhibition in assay [7] is -5.6% (inactive); in assay [8] it was -2% (inactive).
With `CN(CCc1ccccn1)C(=O)CCNC(=O)Cn1cnc2ccccc2c1=O`, the viability in assay [1] is 99.5%; in assay [3] it was 99.5% (inactive); in assay [4], 88.9% (inactive); in assay [5], 96.4% (inactive); in assay [6] (setting [9]), 82.5%; in assay [6] (setting [10]), 96.4%. In assay [2], the Her2 level is 97.5% (inactive). Besides, in assay [6] (H69AR cells + 2 uM doxorubicin), the differential viability (reversal) was 13.9% (inactive). The inhibition was -2.86% (inactive) in assay [7] and -1.9% (inactive) in assay [8].
Turning to `Cc1cccc(-n2c(Cc3cc(=O)[nH]c(=O)[nH]3)nnc2SCC(=O)NCc2ccco2)c1`, the viability in assay [1] was 99.5%; in assay [3] it was 99.5% (inactive); in assay [4], 108% (inactive); in assay [5] it was 111% (inactive); in assay [6] (setting [9]) it was 97.1%; in assay [6] (setting [10]) it was 111%. For the same molecule, in assay [2], the Her2 level was 89.5% (inactive). In assay [6] (H69AR cells + 2 uM doxorubicin), the differential viability (reversal) is 13.9% (inactive). For the same molecule, the results for the inhibition in assay [7] and in assay [8] were -7.07% (inactive) and 4.19% (inactive), respectively.
In the case of `O=C(CSc1nnc2sc3ccccc3n12)c1ccco1`, the viability in assay [1] is 95%; in assay [3], 95% (inactive); in assay [4], 118% (inactive); in assay [5], 102% (inactive); in assay [6] (setting [9]), 85.3%; in assay [6] (setting [10]) it was 102%. In assay [2], the Her2 level was 85.5% (inactive). In addition, the differential viability (reversal) in assay [6] (H69AR cells + 2 uM doxorubicin) was 16.9% (inactive). The inhibition in assay [7] is -4.46% (inactive); in assay [8], -6% (inactive).
For the molecule `Nc1nc(-n2cnnc2)nn1-c1ccccc1`, the viability in assay [1] was 92%; in assay [3], 92% (inactive); in assay [4], 85.6% (inactive); in assay [5], 101% (inactive); in assay [6] (setting [9]) it was 89.9%; in assay [6] (setting [10]), 101%. In addition, the Her2 level in assay [2] is 116% (inactive). In addition, in assay [6] (H69AR cells + 2 uM doxorubicin), the differential viability (reversal) was 11.4% (inactive). Further, the inhibition was 0.13% (inactive) in assay [7] and -8.5% (inactive) in assay [8].
Consider `CCOc1cc(C(=O)NCC2CCCO2)cc(OCC)c1OCC` (stereo not given), for which the viability in assay [1] is 100%; in assay [3] it was 100% (inactive); in assay [4], 119% (inactive); in assay [5], 102% (inactive); in assay [6] (setting [9]), 92.2%; in assay [6] (setting [10]), 102%. Also, in assay [2], the Her2 level was 110% (inactive). Besides, the differential viability (reversal) in assay [6] (H69AR cells + 2 uM doxorubicin) is 10% (inactive). Also, the figures for the inhibition in assay [7] and in assay [8] were -4.86% (inactive) and -5.33% (inactive), respectively.
For the molecule `CS(=O)(=O)Nc1ccc(C(=O)NCCc2ccccc2)cc1`, the viability in assay [1] is 96.5%; in assay [3], 96.5% (inactive); in assay [4], 102% (inactive); in assay [5], 98.3% (inactive); in assay [6] (setting [9]) it was 85.4%; in assay [6] (setting [10]), 98.3%. In assay [2], the Her2 level was 94.5% (inactive). The differential viability (reversal) in assay [6] (H69AR cells + 2 uM doxorubicin) is 12.9% (inactive). Further, the inhibition in assay [7] is -3.47% (inactive); in assay [8], -3.55% (inactive).
As for `COc1ccccc1-n1c(SCC(N)=O)nnc1-c1ccccc1`, the viability in assay [1] was 126%; in assay [3], 126% (inactive); in assay [4] it was 88.7% (inactive); in assay [5], 87.7% (inactive); in assay [6] (setting [9]), 87.8%; in assay [6] (setting [10]) it was 87.7%. In assay [2], the Her2 level was 97% (inactive). In addition, the differential viability (reversal) in assay [6] (H69AR cells + 2 uM doxorubicin) was -0.18% (inactive). The inhibition is -7.11% (inactive) in assay [7] and 1.9% (inactive) in assay [8].
